The record followed here is ChEMBL document CHEMBL4513216, “Probing the Open Global Health Chemical Diversity Library for Multistage-Active Starting Points for Next-Generation Antimalarials” (ACS Infect Dis, 2020).

A short description of the series: Toxicity liver stage against HepG2, at 10uM. The format is cell-based. On the set-up: test concentration 10 uM, cell line HepG2-A16-CD81EGFP. The note with it: human, HepG2-A16-CD81EGFP cells; read-out: INHIBITION
In a few lines:
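Uninfected HepG2-A16-CD81EGFP cells, 3 × 10^3 per well, 1536-well, plated on prespotted compound at 10 μM final, parasite-free screening media added to match infected plates; puromycin 10 μM positive, DMSO 0.5% negative; run in parallel with 48 h PbLuc assay at 37 °C, 5% CO2; viability by CellTiter-Glo luminescence, normalized to controls.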

`CN(C)CCCC(=O)N1C[C@@H]2CC[C@H]1CN(Cc1ccccc1)C2`: the cytotoxicity at 10 µM is -5.39%.

For the compound `CCCc1nc(C)c(CN2CC3(CCOC3)CCC2=O)s1` (stereo unspecified), the cytotoxicity at 10 µM was -10.5%.

In the case of `CC(C)c1cc(C(=O)N2CCOC3(CCCC3)C2)no1`, the cytotoxicity at 10 µM is -6.2%.

`CCn1cc(SCC(=O)N2CCCC(O)(CO)C2)c2ccccc21` (stereo unspecified): the cytotoxicity at 10 µM was 6.37%.

On to `COCC(=O)N1CCC(c2cncc(-c3cccc(F)c3)n2)CC1`, for which the cytotoxicity at 10 µM is -11.3%.

Take `Cc1ccccc1OCC1CCCN(C(=O)CNC(=O)N(C)C)C1` (stereo unspecified): the cytotoxicity at 10 µM was -4.46%.

Consider `COc1cccc2c1OCC(C(=O)NCc1c(C)noc1C)C2` (stereo unspecified), for which the cytotoxicity at 10 µM is -15.5%.

As to `Cc1noc(C)c1CN1CC[C@H]2OCC[C@@H](C(=O)N3CCCO3)[C@H]2C1`, the cytotoxicity at 10 µM came to 2%.

Turning to `O=C(NCc1ccccc1)[C@H]1C[C@H]2CN(S(=O)(=O)C3CC3)C[C@@H]1O2`, the cytotoxicity at 10 µM was found to be 1.59%.

As for `CN(CC(F)(F)F)C(=O)CNC(=O)N1CCC(N2CCCC2)C1` (stereo unspecified), the cytotoxicity at 10 µM worked out at 3.72%.

As for `CC(C)CNC(=O)CN1CCCC(c2ccc(C(=O)O)cc2)C1` (stereo unspecified), the cytotoxicity at 10 µM is -6.49%.

`c1ccc(CCCN2CC(n3cccn3)C2)cc1`: the cytotoxicity at 10 µM is -3.83%.

As to `CC(O)CN1CCC(CNCc2ccc(OC(F)(F)F)cc2)CC1` (stereo unspecified), the cytotoxicity at 10 µM is -13.6%.

Take `CN(C)CC(=O)N1CCc2ncnc(-c3cncnc3)c2CC1`: the cytotoxicity at 10 µM was -2.42%.

As to `CC(c1nc(C(C)(C)C)no1)N1CCN(C(=O)CN2CCOCC2)CC1` (stereo unspecified), the cytotoxicity at 10 µM was -3.51%.

As for `CCOCC(=O)NCc1cc(C2CC2)n(C2CCCC2)n1`, the cytotoxicity at 10 µM is -0.165%.

Take `N#Cc1cc(C(F)(F)F)ccc1NCC1CCS(=O)(=O)CC1`: the cytotoxicity at 10 µM was 10.2%.

As for `CC(=O)N1CCCN(C(=O)NCc2cc[nH]n2)CC1`, the cytotoxicity at 10 µM is -6.44%.

Consider `CCn1cnnc1CNC(=O)C1CCCN(Cc2cccc(F)c2)C1` (stereo unspecified), for which the cytotoxicity at 10 µM turned out to be 3.5%.

With `CCn1cc(CN2CCCC2c2nc(C(C)C)no2)cc1C#N` (stereo unspecified), the cytotoxicity at 10 µM worked out at 1.44%.

On to `CNC(=O)[C@H]1C[C@@H]2CN(C(=O)c3ccncc3)C[C@@H]2N1S(C)(=O)=O`, for which the cytotoxicity at 10 µM is -5.98%.

`Cn1ccnc1CCNC(=O)NCCC1CCCCO1` (stereo unspecified): the cytotoxicity at 10 µM was -1.94%.

On to `CC(=O)NC[C@H]1COCc2nc3c(C)cccc3n21`, for which the cytotoxicity at 10 µM worked out at 8.65%.

`CS(=O)(=O)CC(=O)NCC1OCCc2cn(CC3CC3)nc21` (stereo unspecified): the cytotoxicity at 10 µM is 3.45%.

In the case of `Cc1noc(C)c1CN(C)Cc1csc(-c2ccc(C(C)C)cc2)n1`, the cytotoxicity at 10 µM turned out to be 54.8%.

In the case of `Cc1cc(C(=O)NC2CCc3nc(C)cn3C2)[nH]n1` (stereo unspecified), the cytotoxicity at 10 µM was -5.15%.

For the compound `CC(O)CC(C)(C)CNC(=O)Nc1cnn(-c2ccccc2F)c1` (stereo unspecified), the cytotoxicity at 10 µM was -3.27%.

With `CCNC(=O)[C@@H]1C[C@H](NC(=O)c2cc(CC)n[nH]2)CN1Cc1ccsc1`, the cytotoxicity at 10 µM was -5.92%.

For the compound `COc1c(C2CCCN2C(=O)c2ccnc(C)n2)c(C)nn1C` (stereo unspecified), the cytotoxicity at 10 µM was -12%.

Regarding `Cc1ccccc1C1(CN)CCCCC1`, the cytotoxicity at 10 µM worked out at 2.29%.

With `CC(C)OCCCNC(=O)NC(C)c1ccc(-n2cncn2)cc1` (stereo unspecified), the cytotoxicity at 10 µM was -5.32%.

On to `NC(=O)CN1CCC2(CC1)C[C@@H](O)[C@H](c1ccccc1)NC2=O`, for which the cytotoxicity at 10 µM was -23%.

Take `O=C(Cc1cccs1)N1CC[C@H]2[C@H]1CCN2Cc1cccnc1`: the cytotoxicity at 10 µM was 2.41%.

Take `O=C(CCn1cccc1)NCc1ccc(CN2CCCCCC2)o1`: the cytotoxicity at 10 µM was -5.2%.

Consider `CCN1CCC(CNCc2cc(C)ccc2OC)C1` (stereo unspecified), for which the cytotoxicity at 10 µM is 17.4%.

Regarding `O=C(c1cccc2c1OCO2)N1CCCCC1Cn1cccn1` (stereo unspecified), the cytotoxicity at 10 µM is -1.25%.

`O=C(Nc1cccnc1-n1cncn1)N(C1CCCC1)C1CC1`: the cytotoxicity at 10 µM was -10.9%.

Take `O=C1N(Cc2cccc(F)c2F)CCCC1(O)CNC1CCCC1` (stereo unspecified): the cytotoxicity at 10 µM turned out to be 13.8%.

As to `COCC(=O)N1CCC2(CC1)CN(c1cncnc1)C(=O)CO2`, the cytotoxicity at 10 µM is -78.6%.

On to `CCOC(=O)C1(O)CCN(C(=O)Nc2ccc(CC)cc2)CC1`, for which the cytotoxicity at 10 µM was -130%.

For `C[C@H]1C[C@@H]2CCN(C(=O)c3cccn3C)C[C@H]2O1`, the cytotoxicity at 10 µM came to 10.1%.

`CCOCCn1c(=O)[nH]c2cc(C(=O)N(C)Cc3nc(C)c[nH]3)ccc21`: the cytotoxicity at 10 µM stood at 6.09%.

In the case of `OCCN1CCC(F)(F)C2(CCN(c3cccnc3)C2)C1` (stereo unspecified), the cytotoxicity at 10 µM is -94.7%.

As for `O=C(c1ccoc1)N1CCCC1C1CCN(Cc2ccccc2)CC1` (stereo unspecified), the cytotoxicity at 10 µM is -10.6%.

Turning to `CN(Cc1cccnc1)[C@@H]1CN(C(=O)c2ccno2)[C@@H]2CCCO[C@H]12`, the cytotoxicity at 10 µM was -118%.

As to `Cc1csc(CCNC(=O)C2CCN(CC(N)=O)CC2)n1`, the cytotoxicity at 10 µM was -5.26%.

Consider `O=C(NC(C(=O)Nc1cc[nH]n1)c1ccccc1)C1CCC1` (stereo unspecified), for which the cytotoxicity at 10 µM is -17.5%.

Consider `c1ccc(-c2nc(CN3CCCC(Cn4cncn4)C3)cs2)cc1` (stereo unspecified), for which the cytotoxicity at 10 µM was -9.53%.

For the compound `CC(C)Cc1ncc2c(n1)CN(C(=O)c1ccc(Cn3ccnc3)o1)C2`, the cytotoxicity at 10 µM was determined as 3.09%.

With `COCCNC(=O)C1CN(Cc2cccnc2)Cc2ccnn2C1` (stereo unspecified), the cytotoxicity at 10 µM was -76.1%.

As for `CCCc1noc(CN2CCCC2c2noc(C3CC3)n2)n1` (stereo unspecified), the cytotoxicity at 10 µM is -13%.

For the compound `Cc1nccn1CC1CCCN1S(=O)(=O)Cc1ccon1` (stereo unspecified), the cytotoxicity at 10 µM was -9.57%.

Turning to `O=C(c1cnc(Nc2ccccc2)nc1)N1CCC2(CCNCC2)CC1`, the cytotoxicity at 10 µM is -5.96%.

`CN(Cc1cccnc1)C[C@@H]1OC[C@H]2CN(C(=O)C3CC3)CC[C@H]21`: the cytotoxicity at 10 µM is -136%.

As for `CC(C)CC(=O)N1CC[C@H]2N(C)CC[C@@]2(C(=O)Nc2ccccc2)CC1`, the cytotoxicity at 10 µM was -4.71%.

On to `Cc1nc2c(C(=O)N[C@H]3C[C@H]4CN(C)CCN4C3)cccc2[nH]1`, for which the cytotoxicity at 10 µM is -7.98%.

As for `CN(C)c1cc(C2CCCN(Cc3cnn(C)c3)C2)ccn1` (stereo unspecified), the cytotoxicity at 10 µM is -1.88%.

As for `CCOc1cccc(COC(=O)c2scnc2C)n1`, the cytotoxicity at 10 µM is -0.966%.

Turning to `Cc1noc(CC2CCN(C(=O)C(c3ccccc3C)N(C)C)CC2)n1` (stereo unspecified), the cytotoxicity at 10 µM amounted to 1.86%.

On to `CC(C(=O)Nc1ccc(N2CCOCC2)nc1)n1cncn1` (stereo unspecified), for which the cytotoxicity at 10 µM is -33.9%.

Regarding `Cc1csc(C2CCCCN2C(=O)c2cn[nH]c2C)n1` (stereo unspecified), the cytotoxicity at 10 µM was -1.53%.

On to `Cc1ccc(C2CN(Cc3cnc(-c4cccnc4)s3)CCO2)o1` (stereo unspecified), for which the cytotoxicity at 10 µM was -10.9%.

For `CC(C)Nc1nc(O)cc(C2CC(=O)N(Cc3ccccc3)C2)n1` (stereo unspecified), the cytotoxicity at 10 µM was -28.5%.

For `CC(C)c1nc(CN(C)C(=O)CCNC(=O)c2ccccc2F)no1`, the cytotoxicity at 10 µM is 4.66%.

In the case of `OC(COCc1ccc(Cl)cc1)CN1CCC(c2ccn[nH]2)CC1` (stereo unspecified), the cytotoxicity at 10 µM is -7.21%.

For the compound `O=C1NC2(CCN(Cc3ccc(F)cc3)CC2)CC1c1ccncc1` (stereo unspecified), the cytotoxicity at 10 µM is 3.16%.

For `Cc1ncsc1C(=O)NCc1ccnc(OCC(F)(F)F)c1`, the cytotoxicity at 10 µM was -1.37%.

Turning to `COCc1nc2cc3c(cc2c(=O)o1)OCCCO3`, the cytotoxicity at 10 µM stood at 1.19%.

In the case of `CNC(=O)c1cccnc1NCc1ccc(Cn2ccnc2)cc1`, the cytotoxicity at 10 µM is 90.3%.

Take `Cn1cnc2c1CCN(CC(=O)NC1CCCCNC1=O)C2` (stereo unspecified): the cytotoxicity at 10 µM is -5.97%.

As to `CN(Cc1ccon1)C(=O)C1CC(=O)N(Cc2cccnc2)C1` (stereo unspecified), the cytotoxicity at 10 µM was -3.83%.

Consider `CN1CCN(C2CCN(CCOc3cccc(Cl)c3)CC2)C1=O`, for which the cytotoxicity at 10 µM is -2.83%.

Regarding `CC(=O)c1ccc(NC(=O)N(CCN(C)C)Cc2ccc(C)s2)cc1`, the cytotoxicity at 10 µM is -16.5%.

For the compound `CC(=O)NCC1CCN(C(=O)c2ccc(Sc3ccccn3)cc2)CC1`, the cytotoxicity at 10 µM was 9.15%.

On to `CCSc1ccc(C(C)NC(=O)CNS(C)(=O)=O)cc1` (stereo unspecified), for which the cytotoxicity at 10 µM is 10.4%.

On to `COc1ccc(-n2ccc(C(=O)NCCN3CCCCCC3)n2)cc1`, for which the cytotoxicity at 10 µM is -3.84%.

As to `Cc1nc(CN2CCN(Cc3cc4n(n3)CCNC4)CC2)cs1`, the cytotoxicity at 10 µM was -3.25%.

Consider `CC(O)(CN1CCC2(CC1)OCCO2)c1cccc(C(F)(F)F)c1` (stereo unspecified), for which the cytotoxicity at 10 µM was -9.21%.

Take `CN1C(=O)c2cccc(NC(=O)c3ccc4c(c3)OCCO4)c2C1=O`: the cytotoxicity at 10 µM was 4.02%.

As for `CCc1nc(C2CCCN2Cc2nnc(C3CC3)o2)no1` (stereo unspecified), the cytotoxicity at 10 µM was -13.2%.

Regarding `Cc1nc(CN2CCCC(N(C)Cc3cnn(C)c3)C2)no1` (stereo unspecified), the cytotoxicity at 10 µM was -7.72%.

Consider `CCCn1c(C)cc(C(=O)CN2C(=O)c3ccccc3CS2(=O)=O)c1C`, for which the cytotoxicity at 10 µM was -1.94%.

Regarding `COCCN1CCCC(c2cncc(Oc3ccccc3OC)n2)C1` (stereo unspecified), the cytotoxicity at 10 µM was -22.8%.

As for `Cn1ccc(C(=O)NC2CCN(c3ncccn3)CC2)cc1=O`, the cytotoxicity at 10 µM was -7.32%.

With `CC(=O)Nc1nc(CN2CCCC2Cn2cncn2)cs1` (stereo unspecified), the cytotoxicity at 10 µM was determined as 0.222%.

Turning to `O=c1cccnn1CC1CN(Cc2ccsc2)Cc2nccn2C1` (stereo unspecified), the cytotoxicity at 10 µM was found to be 1.31%.

Regarding `CCC(=O)N1CCOC(c2cc(Nc3nncs3)cc(C)n2)C1` (stereo unspecified), the cytotoxicity at 10 µM came to 5.67%.

Consider `CC(C)NC(=O)[C@@H]1C[C@@H](N)CN1C(=O)CCSCc1ccc(F)cc1`, for which the cytotoxicity at 10 µM is -3.43%.

As for `COc1ccccc1-c1nnc([C@H]2CCN(C(C)=O)C2)o1`, the cytotoxicity at 10 µM worked out at 4.71%.

`Cc1[nH]c(=O)[nH]c(=O)c1CN1CCCC(CCc2ccccc2F)C1` (stereo unspecified): the cytotoxicity at 10 µM is -4.19%.

`CC(C)Cc1noc(CN2CCOC(Cn3cncn3)C2)n1` (stereo unspecified): the cytotoxicity at 10 µM is -2.58%.

In the case of `Cn1cccc1C(CNC(=O)c1ccc(F)cc1F)N1CCCCCC1` (stereo unspecified), the cytotoxicity at 10 µM stood at 2.19%.

As for `O=C(NCCSC1CCCC1)c1cnccn1`, the cytotoxicity at 10 µM is -0.95%.

In the case of `O=C(C1CC1)N1CCCC1c1nnc2n1CCCCC2` (stereo unspecified), the cytotoxicity at 10 µM was -0.614%.

In the case of `CCN(Cc1cccc(F)c1)S(=O)(=O)N1CCOCC1`, the cytotoxicity at 10 µM is -1.71%.

Regarding `CC(C)n1ncc2cc(NC(=O)N3CCSCC3)cnc21`, the cytotoxicity at 10 µM is -5.07%.
